Results of several laboratories.
Protocols differ between the studies behind these lines.
MET: Hepatocyte growth factor receptor (MET, Homo sapiens, UniProt P08581)
MET Y1235D: Hepatocyte growth factor receptor (MET, Homo sapiens, UniProt P08581, Y1235D)
MET M1250T: Hepatocyte growth factor receptor (MET, Homo sapiens, UniProt P08581, M1250T)

Compound	target	effect on	mode	technique	tested at	endpoint	result
Cc1cnc(NC2CCOCC2)nc1-n1cnc(C(=O)NC(CN)c2cc(F)cc(Cl)c2)c1 (stereo not drawn)	Hepatocyte growth factor receptor (MET, Homo sapiens, UniProt P08581, D1228H)	enzyme activity	inhibitor	radiometric	1 µM	remaining activity	98%
Cc1ccc(C(=O)NCc2ccsc2)cc1C#Cc1cn(C(C)C)c2ncnc(N)c12	MET	enzyme activity	inhibitor	–	1 µM	activity vs control	86%
Cc1nccc(COC(=O)N2C[C@@H]3[C@@H](CNC(=O)c4ccc5[nH]nnc5c4)[C@@H]3C2)n1	MET Y1235D	cell-free assay	–	competition with immobilised ligand	1 µM	remaining binding	92%
Cc1ccc(NC(=O)c2ccc(C)c(C(F)(F)F)c2)cc1C#Cc1nn(C2CCC(O)CC2)c2ncnc(N)c12 (stereo not drawn)	Hepatocyte growth factor receptor (MET, Homo sapiens, UniProt P08581, Y1230C)	cell-free assay	–	–	10 µM	remaining signal	139%
N#CCCc1ccc2c(c1)-c1[nH]c3ccc([N+](=O)[O-])cc3c1CC(=O)N2	MET	cell-free assay	–	–	0.5 µM	remaining signal	119%
C[C@H](NC(=O)c1cnc2n1[C@](C)(Cc1ccc(C#N)cc1)C(=O)N2c1cc(Cl)c(F)c(Cl)c1)C(=O)NC1(c2ccccn2)CC1	MET	cell-free assay	–	competition with immobilised ligand	1 µM	remaining binding	100%
Cc1ccc(C(=O)Nc2ccc(CN3CCN(C)CC3)c(C(F)(F)F)c2)cc1C#Cc1cnc2cccnn12	MET	cell-free assay	–	–	23.5 nM	remaining signal	92%
COc1ccnn2ncc(-c3ccnc(N(C)C)n3)c12	MET M1250T	binding	–	–	1 µM	remaining binding	100%
CC(C)(C)c1nc2c(s1)c1nc(N)ncc1c1ccc(NS(=O)(=O)c3c(F)cccc3F)c(F)c12	MET	enzyme activity	inhibitor	radiometric	1 µM	remaining activity	90%
CNC(=O)c1cc2c(Oc3ccc(NC(=O)C4(C(=O)Nc5ccc(F)cc5)CC4)cc3)ccnc2cc1OC	Hepatocyte growth factor receptor (MET, Homo sapiens, UniProt P08581, Y1230D)	enzyme activity	inhibitor	radiometric	1 µM	inhibition	100%
CC/C(=N\NC(=O)NCc1cccc(O)c1)c1ccc(O)c(C)c1O	MET Y1235D	enzyme activity	inhibitor	–	0.1 µM	inhibition	0.7%
C[C@H]1CCN(c2nccc(-c3cnn4ncccc34)n2)C1	MET M1250T	binding	–	–	1 µM	remaining binding	50%
O=C(O)c1cc(-c2ccc(C3CCNCC3)cc2)c2ccc(-c3ccc(C(F)(F)F)cc3)cc2c1	MET Y1235D	cell-free assay	–	competition with immobilised ligand	1 µM	remaining binding	100%
O=C1Nc2ccc(Cl)cc2C1=Cc1cc(Cl)c(O)c(Cl)c1	MET	cell-free assay	–	–	0.5 µM	remaining signal	96.4%
N[C@@H]1CCN(c2nccc(-c3cnn4ncccc34)n2)C1	MET Y1235D	binding	–	–	1 µM	remaining binding	100%
NS(=O)(=O)c1cc(NC(=O)Cc2ccccc2)ccc1Oc1cccc(Cl)c1	MET	cell-free assay	–	competition with immobilised ligand	1 µM	remaining binding	91%
Cc1sc(C(=O)NC2COC2)cc1-n1cc(NC(=O)Nc2c(F)cccc2Cl)cn1	MET	enzyme activity	inhibitor	–	10 µM	remaining activity	77%
CN(CCCC(F)(F)F)c1nccc(-c2cnn3ncccc23)n1	MET Y1235D	binding	–	–	1 µM	remaining binding	100%
CC(=O)N1CCC(c2ccc(C(=O)NC(=N)N)cc2C(F)(F)F)CC1	MET	cell-free assay	–	competition with immobilised ligand	1 µM	remaining binding	100%
CN(C)c1ncc(F)c(-c2cnn3ncccc23)n1	MET M1250T	binding	–	–	1 µM	remaining binding	100%
COc1cc(Nc2c(C#N)cnc3cc(OCCCN4CCN(C)CC4)c(OC)cc23)c(Cl)cc1Cl	MET	cell-free assay	–	–	0.5 µM	remaining signal	84.5%
F[C@@H]1CCN(c2nccc(-c3cnn4ncccc34)n2)C1	MET M1250T	binding	–	–	1 µM	remaining binding	100%
Nc1ncnc2occ(-c3ccc(NC(=O)Nc4cc(C(F)(F)F)ccc4F)cc3)c12	MET Y1235D	cell-free assay	–	–	20 µM	remaining signal	1.6%
CO[C@@H](C)c1c(Nc2ccc([C@H](N(C)C(=O)C3CCS(=O)(=O)CC3)C(F)(F)F)cc2)cnc2cc(Cl)nn12	MET Y1235D	cell-free assay	–	competition with immobilised ligand	1 µM	remaining binding	100%
CC1CCCN1c1nccc(-c2cnn3ncccc23)n1 (stereo not drawn)	MET M1250T	binding	–	–	1 µM	remaining binding	100%
Cc1cc(NC(=O)c2cccc3cc(-c4cccc5[nH]nc(N)c45)ccc23)ccc1F	Hepatocyte growth factor receptor (MET, Homo sapiens, UniProt P08581, Y1230H)	enzyme activity	inhibitor	–	0.1 µM	activity vs control	106%
Cc1c[nH]c2nccc(Oc3c(F)cc(Nc4cc(Cl)nc(N)n4)cc3F)c12	MET	cell-free assay	–	competition with immobilised ligand	0.1 µM	remaining binding	83%
Cc1cnn2ncc(-c3ccnc(N(C)C)n3)c2c1	MET Y1235D	binding	–	–	1 µM	remaining binding	87%
CC(C)CC(=O)N1CCc2nc(-c3ccc(Br)cc3)nc(N(C)Cc3ccccc3)c2C1	MET	cell-free assay	–	competition with immobilised ligand	0.1 µM	remaining binding	99%
Oc1ccc(-c2nc(-c3ccncc3)c(-c3ccc(F)cc3)[nH]2)cc1	MET	cell-free assay	–	–	0.5 µM	remaining signal	94.4%
